Test results reported in the M2OR odorant receptor database.

Assays:
Settings in all cases: stereoisomer not certain
[1] = target: T1, OR10J5 (Homo sapiens) (UniProt Q8NHC4)
T1 sequence (whole entry): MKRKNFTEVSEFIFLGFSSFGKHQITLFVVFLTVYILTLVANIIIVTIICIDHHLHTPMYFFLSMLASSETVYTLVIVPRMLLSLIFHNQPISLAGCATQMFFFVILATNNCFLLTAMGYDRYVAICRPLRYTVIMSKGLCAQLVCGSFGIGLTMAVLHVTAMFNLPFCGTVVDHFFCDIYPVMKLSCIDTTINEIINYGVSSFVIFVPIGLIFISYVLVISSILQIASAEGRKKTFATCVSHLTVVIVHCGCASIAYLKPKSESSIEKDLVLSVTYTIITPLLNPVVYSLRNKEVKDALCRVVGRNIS
In short: (§1)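 Transient luciferase assays in mammalian cell lines were common, though methods varied by source. The values come from published papers and their supplementary material, with extra details from the original authors when needed. Responsive refers to a measured signal the original authors judged statistically different from baseline, and non-responsive (inactive) to the remainder.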

[2] = target: T2, OR10H4 (Homo sapiens) (UniProt Q8NGA5)
T2 sequence (whole entry): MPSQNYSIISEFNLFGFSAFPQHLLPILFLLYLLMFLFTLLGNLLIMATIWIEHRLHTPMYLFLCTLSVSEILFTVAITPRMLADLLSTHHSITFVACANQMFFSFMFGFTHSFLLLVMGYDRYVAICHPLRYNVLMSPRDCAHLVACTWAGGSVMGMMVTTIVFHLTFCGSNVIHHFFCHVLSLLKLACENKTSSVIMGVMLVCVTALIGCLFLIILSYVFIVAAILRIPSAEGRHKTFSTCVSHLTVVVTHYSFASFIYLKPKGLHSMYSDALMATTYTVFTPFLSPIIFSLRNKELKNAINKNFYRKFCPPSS
In short: as §1

[3] = target: T3, OR10H5 (Homo sapiens) (UniProt Q8NGA6)
T3 sequence (whole entry): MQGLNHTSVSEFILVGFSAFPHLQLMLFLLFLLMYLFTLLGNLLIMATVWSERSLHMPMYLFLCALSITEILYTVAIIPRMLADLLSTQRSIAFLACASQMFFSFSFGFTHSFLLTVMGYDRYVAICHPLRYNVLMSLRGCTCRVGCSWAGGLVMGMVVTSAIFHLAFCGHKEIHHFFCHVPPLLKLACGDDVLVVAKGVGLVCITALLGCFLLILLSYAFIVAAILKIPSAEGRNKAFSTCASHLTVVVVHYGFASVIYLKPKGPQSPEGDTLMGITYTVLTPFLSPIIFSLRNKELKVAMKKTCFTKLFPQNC
In short: as §1

[4] = target: T4, OR10J1 (Homo sapiens) (UniProt P30954)
T4 sequence (whole entry): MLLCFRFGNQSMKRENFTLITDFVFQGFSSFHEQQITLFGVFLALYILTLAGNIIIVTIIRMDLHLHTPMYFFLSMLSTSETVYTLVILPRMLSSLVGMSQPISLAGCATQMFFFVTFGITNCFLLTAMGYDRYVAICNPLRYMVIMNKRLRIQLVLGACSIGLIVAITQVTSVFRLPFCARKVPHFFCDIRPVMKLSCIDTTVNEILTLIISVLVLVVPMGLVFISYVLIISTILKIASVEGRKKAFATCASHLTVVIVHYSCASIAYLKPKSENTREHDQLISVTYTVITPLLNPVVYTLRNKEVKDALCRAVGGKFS
In short: as §1

[5] = target: T5, OR10J3 (Homo sapiens) (UniProt Q5JRS4)
T5 sequence (whole entry): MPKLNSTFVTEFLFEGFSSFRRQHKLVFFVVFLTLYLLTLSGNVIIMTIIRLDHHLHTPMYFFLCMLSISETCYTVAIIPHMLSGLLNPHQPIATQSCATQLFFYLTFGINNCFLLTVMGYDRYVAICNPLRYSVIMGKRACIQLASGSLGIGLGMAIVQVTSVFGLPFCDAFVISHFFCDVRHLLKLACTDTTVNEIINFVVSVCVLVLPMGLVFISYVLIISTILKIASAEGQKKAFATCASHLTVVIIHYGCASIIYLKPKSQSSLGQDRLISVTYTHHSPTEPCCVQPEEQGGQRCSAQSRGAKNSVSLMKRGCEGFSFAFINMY
In short: as §1

[6] = target: T6, OR10K1 (Homo sapiens) (UniProt Q8NGX5)
T6 sequence (whole entry): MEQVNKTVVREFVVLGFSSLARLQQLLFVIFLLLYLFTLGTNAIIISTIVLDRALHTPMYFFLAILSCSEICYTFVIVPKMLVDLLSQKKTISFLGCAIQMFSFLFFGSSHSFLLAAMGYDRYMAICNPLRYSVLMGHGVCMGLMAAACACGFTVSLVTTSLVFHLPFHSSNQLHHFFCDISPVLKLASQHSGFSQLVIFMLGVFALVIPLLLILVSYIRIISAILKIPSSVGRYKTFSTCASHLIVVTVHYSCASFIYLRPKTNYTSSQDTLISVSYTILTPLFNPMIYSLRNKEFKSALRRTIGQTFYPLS
In short: as §1

[7] = target: T7, OR10P1 (Homo sapiens) (UniProt Q8NGE3)
T7 sequence (whole entry): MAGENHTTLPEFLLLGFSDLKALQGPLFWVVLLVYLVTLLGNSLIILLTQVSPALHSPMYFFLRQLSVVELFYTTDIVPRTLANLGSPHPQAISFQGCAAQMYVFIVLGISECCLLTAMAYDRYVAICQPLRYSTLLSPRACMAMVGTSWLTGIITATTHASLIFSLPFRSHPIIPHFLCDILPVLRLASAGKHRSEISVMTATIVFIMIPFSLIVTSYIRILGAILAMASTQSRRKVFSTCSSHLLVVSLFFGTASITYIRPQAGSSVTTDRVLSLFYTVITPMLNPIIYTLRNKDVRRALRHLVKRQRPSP
In short: as §1

[8] = target: T8, OR10Q1 (Homo sapiens) (UniProt Q8NGQ4)
T8 sequence (whole entry): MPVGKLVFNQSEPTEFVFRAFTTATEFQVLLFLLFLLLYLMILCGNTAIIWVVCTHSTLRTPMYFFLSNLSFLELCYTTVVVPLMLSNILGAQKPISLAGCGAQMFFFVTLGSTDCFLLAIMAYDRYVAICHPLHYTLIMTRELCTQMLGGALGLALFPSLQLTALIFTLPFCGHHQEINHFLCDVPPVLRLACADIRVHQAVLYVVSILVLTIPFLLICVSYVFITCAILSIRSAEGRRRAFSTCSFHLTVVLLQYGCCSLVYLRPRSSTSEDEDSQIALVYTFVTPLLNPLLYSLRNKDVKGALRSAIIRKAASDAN
In short: as §1

[9] = target: T9, OR10R2 (Homo sapiens) (UniProt Q8NGX6)
T9 sequence (whole entry): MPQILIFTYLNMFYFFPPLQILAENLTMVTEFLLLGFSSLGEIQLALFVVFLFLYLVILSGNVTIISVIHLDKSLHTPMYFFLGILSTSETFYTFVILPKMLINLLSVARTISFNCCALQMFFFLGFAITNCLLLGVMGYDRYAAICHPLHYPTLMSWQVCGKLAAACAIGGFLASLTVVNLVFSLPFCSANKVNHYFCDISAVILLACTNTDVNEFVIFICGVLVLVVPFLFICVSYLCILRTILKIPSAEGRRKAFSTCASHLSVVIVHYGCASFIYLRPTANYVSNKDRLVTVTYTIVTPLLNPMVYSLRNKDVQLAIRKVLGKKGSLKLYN
In short: as §1

[10] = target: T10, OR10S1 (Homo sapiens) (UniProt Q8NGN2)
T10 sequence (whole entry): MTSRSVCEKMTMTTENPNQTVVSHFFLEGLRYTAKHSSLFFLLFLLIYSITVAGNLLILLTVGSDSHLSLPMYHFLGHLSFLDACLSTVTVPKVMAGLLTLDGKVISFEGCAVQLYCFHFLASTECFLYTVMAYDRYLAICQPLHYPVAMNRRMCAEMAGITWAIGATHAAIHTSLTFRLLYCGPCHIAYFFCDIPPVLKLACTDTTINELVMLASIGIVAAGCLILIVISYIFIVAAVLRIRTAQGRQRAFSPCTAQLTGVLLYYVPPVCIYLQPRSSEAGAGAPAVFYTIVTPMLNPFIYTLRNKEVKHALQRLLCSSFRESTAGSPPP
In short: as §1

[11] = target: T11, OR10T2 (Homo sapiens) (UniProt Q8NGX3)
T11 sequence (whole entry): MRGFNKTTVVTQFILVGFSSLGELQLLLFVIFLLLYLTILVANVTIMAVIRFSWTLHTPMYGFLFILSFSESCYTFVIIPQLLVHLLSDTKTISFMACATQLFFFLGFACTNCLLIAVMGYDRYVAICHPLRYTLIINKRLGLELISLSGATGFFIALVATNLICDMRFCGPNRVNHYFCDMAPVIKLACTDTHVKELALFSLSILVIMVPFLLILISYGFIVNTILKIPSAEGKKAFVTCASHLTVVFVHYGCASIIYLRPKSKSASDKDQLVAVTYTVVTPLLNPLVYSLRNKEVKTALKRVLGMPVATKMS
In short: as §1

[12] = target: T12, OR10V1 (Homo sapiens) (UniProt Q8NGI7)
T12 sequence (whole entry): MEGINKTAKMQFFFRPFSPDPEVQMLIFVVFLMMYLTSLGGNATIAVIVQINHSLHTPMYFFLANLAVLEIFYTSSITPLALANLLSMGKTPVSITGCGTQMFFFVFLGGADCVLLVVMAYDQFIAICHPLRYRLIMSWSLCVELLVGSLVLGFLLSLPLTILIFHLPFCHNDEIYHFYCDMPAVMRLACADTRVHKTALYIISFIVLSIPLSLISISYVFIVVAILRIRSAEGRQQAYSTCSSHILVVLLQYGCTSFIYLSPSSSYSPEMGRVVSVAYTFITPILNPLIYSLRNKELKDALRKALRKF
In short: as §1

[13] = target: T13, OR10W1 (Homo sapiens) (UniProt Q8NGF6)
T13 sequence (whole entry): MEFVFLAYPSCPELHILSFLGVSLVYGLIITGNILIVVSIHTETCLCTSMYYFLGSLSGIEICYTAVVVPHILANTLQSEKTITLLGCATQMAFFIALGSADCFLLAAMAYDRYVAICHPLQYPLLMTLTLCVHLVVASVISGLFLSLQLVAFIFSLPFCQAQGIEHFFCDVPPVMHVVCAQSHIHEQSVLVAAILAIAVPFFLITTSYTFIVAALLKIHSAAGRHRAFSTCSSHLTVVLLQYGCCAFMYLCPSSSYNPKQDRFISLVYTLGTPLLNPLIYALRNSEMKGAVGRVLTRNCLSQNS
In short: as §1

[14] = target: T14, OR10X1 (Homo sapiens) (UniProt Q8NGY0)
T14 sequence (whole entry): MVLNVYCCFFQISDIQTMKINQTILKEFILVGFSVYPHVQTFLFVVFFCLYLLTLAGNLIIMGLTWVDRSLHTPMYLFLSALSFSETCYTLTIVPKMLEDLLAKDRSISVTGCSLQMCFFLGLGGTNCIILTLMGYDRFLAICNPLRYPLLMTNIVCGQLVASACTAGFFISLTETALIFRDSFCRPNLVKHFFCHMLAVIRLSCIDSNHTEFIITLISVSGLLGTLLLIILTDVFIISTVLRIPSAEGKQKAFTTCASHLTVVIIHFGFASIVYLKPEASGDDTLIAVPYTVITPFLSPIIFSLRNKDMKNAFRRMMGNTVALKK
In short: as §1

[15] = target: T15, OR10Z1 (Homo sapiens) (UniProt Q8NGY1)
T15 sequence (whole entry): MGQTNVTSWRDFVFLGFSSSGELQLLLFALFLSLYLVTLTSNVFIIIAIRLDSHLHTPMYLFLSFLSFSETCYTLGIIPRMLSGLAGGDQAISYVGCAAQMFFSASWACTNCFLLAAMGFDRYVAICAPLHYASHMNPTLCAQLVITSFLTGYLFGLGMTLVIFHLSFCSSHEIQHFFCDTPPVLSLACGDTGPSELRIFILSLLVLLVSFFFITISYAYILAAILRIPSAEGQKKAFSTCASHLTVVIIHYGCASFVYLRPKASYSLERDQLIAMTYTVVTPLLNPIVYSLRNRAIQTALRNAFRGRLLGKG
In short: as §1

[16] = target: T16, OR11A1 (Homo sapiens) (UniProt Q9GZK7)
T16 sequence (whole entry): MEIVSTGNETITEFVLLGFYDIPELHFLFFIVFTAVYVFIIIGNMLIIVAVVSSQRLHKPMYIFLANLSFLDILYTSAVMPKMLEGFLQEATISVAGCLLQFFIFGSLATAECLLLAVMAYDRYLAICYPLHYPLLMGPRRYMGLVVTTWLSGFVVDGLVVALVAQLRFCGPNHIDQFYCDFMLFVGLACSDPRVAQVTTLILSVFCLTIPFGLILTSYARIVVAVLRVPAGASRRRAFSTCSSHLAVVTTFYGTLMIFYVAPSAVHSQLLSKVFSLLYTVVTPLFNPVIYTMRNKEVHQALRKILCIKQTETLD
In short: as §1

[17] = target: T17, OR11G2 (Homo sapiens) (UniProt Q8NGC1)
T17 sequence (whole entry): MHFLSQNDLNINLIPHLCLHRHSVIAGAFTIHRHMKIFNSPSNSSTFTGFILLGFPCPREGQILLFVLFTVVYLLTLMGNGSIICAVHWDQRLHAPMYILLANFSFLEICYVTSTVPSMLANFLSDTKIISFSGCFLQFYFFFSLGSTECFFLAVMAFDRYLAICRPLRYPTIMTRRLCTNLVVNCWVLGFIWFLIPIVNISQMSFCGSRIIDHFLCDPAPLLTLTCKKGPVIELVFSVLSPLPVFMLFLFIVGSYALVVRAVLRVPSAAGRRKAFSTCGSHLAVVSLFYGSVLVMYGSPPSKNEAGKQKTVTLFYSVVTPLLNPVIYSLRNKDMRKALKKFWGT
In short: as §1

[18] = target: T18, OR11H1 (Homo sapiens) (UniProt Q8NG94)
T18 sequence (whole entry): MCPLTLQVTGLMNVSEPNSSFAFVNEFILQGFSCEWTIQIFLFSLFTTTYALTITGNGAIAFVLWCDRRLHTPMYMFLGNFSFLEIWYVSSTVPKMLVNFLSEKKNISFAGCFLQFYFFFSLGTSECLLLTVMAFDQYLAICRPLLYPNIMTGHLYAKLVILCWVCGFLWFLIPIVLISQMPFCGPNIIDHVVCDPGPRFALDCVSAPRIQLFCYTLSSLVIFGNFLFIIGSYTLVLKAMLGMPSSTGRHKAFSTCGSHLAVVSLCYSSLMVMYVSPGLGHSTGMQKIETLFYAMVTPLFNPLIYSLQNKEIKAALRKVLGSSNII
In short: as §1

Measured: odorant receptor agonist call;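 note: active if original authors judged signal statistically different from baseline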

CCCCCCC(=O)[O-].[H+]
inactive: [1]

CCCCCC1=C(C)CCC1=O
inactive: [1]

CC1=C(O)C(=O)OC1C (configuration not stated)
inactive: all assays above

CCCCCCOC(C)=O
inactive: [1]

CCCCCCCO
inactive: [1]
